Assay results reported in ChEMBL document CHEMBL5260808, “Design of Phthalazinone Amide Histamine H1 Receptor Antagonists for Use in Rhinitis” (ACS Med Chem Lett, 2017).
Activity calls are given as the source filed them. The calls are words filed in the database; no cut-off is given here.

Tests used:
[1] = molecular target: Voltage-gated inwardly rectifying potassium channel KCNH2 (Homo sapiens, UniProt Q12809); experiment: Displacement of [3H]dofetilide from human ERG expressed in CHO-K1 cell membrane measured after 45 mins by topcount scintillation counting method; type: toxicity, cell membranes
[2] = molecular target: T1, Histamine H1 receptor (Homo sapiens, UniProt P35367); experiment: Antagonist activity against recombinant human H1 receptor expressed in CHO cells incubated for 30 mins by FLIPR analysis; type: cell-based
[3] = molecular target: T2, Alpha-1A adrenergic receptor (Homo sapiens, UniProt P35348); experiment: Antagonist activity against recombinant human adrenergic alpha1A receptor expressed in Rat1 cells incubated for 30 mins by FLIPR analysis; type: cell-based
T2 sequence (P35348 whole entry): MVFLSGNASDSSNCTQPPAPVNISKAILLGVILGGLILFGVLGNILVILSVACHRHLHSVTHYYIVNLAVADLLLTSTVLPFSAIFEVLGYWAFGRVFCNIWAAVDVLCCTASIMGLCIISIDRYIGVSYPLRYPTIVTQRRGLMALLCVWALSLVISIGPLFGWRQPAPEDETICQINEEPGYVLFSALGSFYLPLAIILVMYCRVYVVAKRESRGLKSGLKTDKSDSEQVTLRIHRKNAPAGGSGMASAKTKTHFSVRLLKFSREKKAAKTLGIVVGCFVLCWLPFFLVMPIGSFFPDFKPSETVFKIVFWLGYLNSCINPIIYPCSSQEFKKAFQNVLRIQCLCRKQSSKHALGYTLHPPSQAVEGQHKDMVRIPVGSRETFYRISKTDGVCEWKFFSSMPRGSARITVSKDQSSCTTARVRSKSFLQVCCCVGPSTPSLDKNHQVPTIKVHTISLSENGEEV
Procedure, shortened: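 Human α1A or α1B adrenoceptor in fibroblast cells. Plate-based calcium imaging.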

[4] = molecular target: T3, Alpha-1B adrenergic receptor (Homo sapiens, UniProt P35368); experiment: Antagonist activity against recombinant human adrenergic alpha1B receptor expressed in CHO cells incubated for 30 mins by FLIPR analysis; type: cell-based
T3 sequence (P35368 whole entry): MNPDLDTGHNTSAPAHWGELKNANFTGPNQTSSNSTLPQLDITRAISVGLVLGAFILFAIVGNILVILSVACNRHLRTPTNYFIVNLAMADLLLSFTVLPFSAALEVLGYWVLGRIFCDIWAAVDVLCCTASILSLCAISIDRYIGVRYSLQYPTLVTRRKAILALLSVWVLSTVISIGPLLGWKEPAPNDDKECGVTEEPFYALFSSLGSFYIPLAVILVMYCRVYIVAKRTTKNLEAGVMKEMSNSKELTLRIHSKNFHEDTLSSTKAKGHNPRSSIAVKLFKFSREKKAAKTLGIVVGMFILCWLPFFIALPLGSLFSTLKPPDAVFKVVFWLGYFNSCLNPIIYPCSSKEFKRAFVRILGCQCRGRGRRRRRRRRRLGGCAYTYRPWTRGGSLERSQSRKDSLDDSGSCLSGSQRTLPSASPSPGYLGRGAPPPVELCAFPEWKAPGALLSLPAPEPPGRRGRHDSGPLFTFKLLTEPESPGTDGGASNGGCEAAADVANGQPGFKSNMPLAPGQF

[5] = molecular target: T1, Histamine H1 receptor; experiment: Antagonist potency at human H1 receptor; conditions: read-out: pA2 (converted)
[6] = Distribution coefficient, log D of compound in n-octanol and phosphate buffered saline at pH 7.4 by HPLC analysis; type: physicochemical
[7] = Elimination in sc dosed dog urine; type: ADME, organism-based, Canis lupus familiaris; conditions: read-out: Drug excretion
Procedure, shortened: (§1)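 Beagle dogs dosed iv at 1 mg/kg, or subcutaneously in one dog. Parent compound measured in urine.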

[8] = Drug metabolism in mouse liver microsomes assessed as rate of metabolism; type: ADME
[9] = Drug metabolism in human hepatocytes assessed as metabolite formation at 10 uM measured after 3 hrs by LC-MS/MS analysis; type: ADME, cell-based, Hepatocyte
Procedure, shortened: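 Cryopreserved human hepatocytes incubated with compound (10 μM initial) for 3 h. Metabolites detected and profiled by LC–MS/MS.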

[10] = Elimination in iv dosed dog urine; type: ADME, organism-based, Canis lupus familiaris; conditions: read-out: Drug excretion; procedure, shortened: as §1
[11] = Drug absorption into hepatic portal vein of CD Sprague-Dawley rat at 3 mg/kg, po; type: ADME, organism-based; conditions: read-out: Drug absorption
Procedure, shortened: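 Male CD Sprague–Dawley rats dosed orally at 3 mg/kg. Absorption measured into the hepatic portal vein.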

[12] = tested on: Cavia porcellus; experiment: Antihistamine activity against conscious unrestrained ovalbumin and aluminum hydroxide sensitized guinea pigs assessed as inhibition of histamine-induced nasal congestion by measuring time duration of action at 1 mg/ml, intranasal measured after 1 to 24 hrs; type: functional; conditions: time 1-24 hrs
Procedure, shortened: (§2)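 Guinea pigs dosed intranasally with a 1 mg/mL solution (25 μL/nostril). Bilateral histamine challenge (15 or 10 mM, 25 μL/nostril, light isoflurane anesthesia) given 1 and 24 h after dosing. […] Comparison with vehicle-pretreated/histamine-challenged controls; mean ± SEM, n = 16–27 per group; p < 0.05.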

[13] = Drug metabolism in dog liver microsomes assessed as rate of metabolism; type: ADME, Canis lupus familiaris
[14] = Drug metabolism in human liver microsomes assessed as rate of metabolism; type: ADME
[15] = Drug metabolism in rat liver microsomes assessed as rate of metabolism; type: ADME
[16] = Oral bioavailability in CD Sprague-Dawley rat at 300 mg/kg; type: ADME, organism-based; conditions: in vivo
Procedure, shortened: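 Male CD Sprague–Dawley rats dosed orally at 300 mg/kg. Vehicle was H2O–PEG200–DMSO (50:45:5). Oral bioavailability determined from blood concentrations.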

[17] = Drug metabolism in monkey intestinal microsomes assessed as rate of metabolism; type: ADME, Macaca mulatta, Intestine; conditions: rhesus monkey
Procedure, shortened: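 Intestinal microsomes from monkey; in vitro rate of metabolism given in mL/min/g.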

[18] = molecular target: 5-hydroxytryptamine receptor 6 (Homo sapiens) (UniProt P50406); experiment: Inhibition of human 5-HT6 receptor at 1 uM relative to control
[19] = molecular target: 5-hydroxytryptamine receptor 7 (Homo sapiens) (UniProt P34969); experiment: Inhibition of human 5-HT7 receptor at 1 uM relative to control
[20] = molecular target: D(1A) dopamine receptor (Homo sapiens) (UniProt P21728); experiment: Inhibition of human dopamine D1 receptor at 1 uM relative to control
[21] = molecular target: D(2) dopamine receptor (Homo sapiens) (UniProt P14416); experiment: Inhibition of human dopamine D2S receptor at 1 uM relative to control
[22] = tested on: Cavia porcellus; experiment: Antihistamine activity against conscious unrestrained ovalbumin and aluminum hydroxide sensitized guinea pigs assessed as inhibition of histamine-induced nasal congestion at 1 mg/ml, intranasal measured after 1 to 24 hrs relative to control; type: functional, organism-based; conditions: time 1-24 hrs; procedure, shortened: as §2
[23] = molecular target: 5-hydroxytryptamine receptor 2A (Homo sapiens) (UniProt P28223); experiment: Inhibition of human 5-HT2A receptor at 1 uM relative to control
[24] = Bioavailability in human; type: ADME, organism-based; conditions: in vivo
[25] = Elimination half life in CD Sprague-Dawley rat at 3 mg/kg, po and 1 mg/kg, iv; type: ADME, organism-based; conditions: in vivo, read-out: beta t1/2 (converted)
Procedure, shortened: (§3)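 Male CD Sprague–Dawley rats and Beagle dogs. Solution in H2O–PEG200–DMSO (50:45:5), given iv at 1 mg/kg, and po at 3 mg/kg (rat) or 2 mg/kg (dog). Vss and elimination half-life derived after iv dosing.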

[26] = Volume of distribution at steady state in CD Sprague-Dawley rat at 3 mg/kg, po and 1 mg/kg, iv; type: ADME, organism-based; conditions: in vivo; procedure, shortened: as §3
[27] = Ratio of drug level in rat brain to blood at 1 mg/kg, iv bolus dose measured after 5 mins
[28] = Drug uptake in rat brain at 1 mg/kg, iv bolus dose; type: ADME, organism-based; conditions: in vivo
Procedure, shortened: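 Rats given a 1 mg/kg intravenous bolus. Brain and blood sampled at 5 min; brain–blood ratio and brain concentration determined, n = 3.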

[29] = Elimination half life in Beagle dog at 2 mg/kg, po and 1 mg/kg, iv; type: ADME, organism-based, Canis lupus familiaris; conditions: in vivo, read-out: beta t1/2 (converted); procedure, shortened: as §3
[30] = Volume of distribution at steady state in Beagle dog at 2 mg/kg, po and 1 mg/kg, iv; type: ADME, organism-based, Canis lupus familiaris; conditions: in vivo; procedure, shortened: as §3

T1 sequence (P35367 whole entry): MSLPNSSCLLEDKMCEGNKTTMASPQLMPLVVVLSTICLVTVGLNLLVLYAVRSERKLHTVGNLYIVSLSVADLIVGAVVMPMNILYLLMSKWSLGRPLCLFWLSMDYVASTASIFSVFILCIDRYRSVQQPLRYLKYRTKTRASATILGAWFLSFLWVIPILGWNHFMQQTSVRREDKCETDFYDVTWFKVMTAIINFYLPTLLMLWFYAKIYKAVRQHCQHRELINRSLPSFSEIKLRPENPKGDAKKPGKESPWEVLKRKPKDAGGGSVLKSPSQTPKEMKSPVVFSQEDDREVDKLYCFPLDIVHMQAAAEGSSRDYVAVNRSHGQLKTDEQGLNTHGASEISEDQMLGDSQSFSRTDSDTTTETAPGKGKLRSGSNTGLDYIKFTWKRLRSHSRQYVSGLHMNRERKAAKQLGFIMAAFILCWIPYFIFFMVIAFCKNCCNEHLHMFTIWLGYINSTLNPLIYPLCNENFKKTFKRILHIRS
Voltage-gated inwardly rectifying potassium channel KCNH2, sequence (Q12809 whole entry): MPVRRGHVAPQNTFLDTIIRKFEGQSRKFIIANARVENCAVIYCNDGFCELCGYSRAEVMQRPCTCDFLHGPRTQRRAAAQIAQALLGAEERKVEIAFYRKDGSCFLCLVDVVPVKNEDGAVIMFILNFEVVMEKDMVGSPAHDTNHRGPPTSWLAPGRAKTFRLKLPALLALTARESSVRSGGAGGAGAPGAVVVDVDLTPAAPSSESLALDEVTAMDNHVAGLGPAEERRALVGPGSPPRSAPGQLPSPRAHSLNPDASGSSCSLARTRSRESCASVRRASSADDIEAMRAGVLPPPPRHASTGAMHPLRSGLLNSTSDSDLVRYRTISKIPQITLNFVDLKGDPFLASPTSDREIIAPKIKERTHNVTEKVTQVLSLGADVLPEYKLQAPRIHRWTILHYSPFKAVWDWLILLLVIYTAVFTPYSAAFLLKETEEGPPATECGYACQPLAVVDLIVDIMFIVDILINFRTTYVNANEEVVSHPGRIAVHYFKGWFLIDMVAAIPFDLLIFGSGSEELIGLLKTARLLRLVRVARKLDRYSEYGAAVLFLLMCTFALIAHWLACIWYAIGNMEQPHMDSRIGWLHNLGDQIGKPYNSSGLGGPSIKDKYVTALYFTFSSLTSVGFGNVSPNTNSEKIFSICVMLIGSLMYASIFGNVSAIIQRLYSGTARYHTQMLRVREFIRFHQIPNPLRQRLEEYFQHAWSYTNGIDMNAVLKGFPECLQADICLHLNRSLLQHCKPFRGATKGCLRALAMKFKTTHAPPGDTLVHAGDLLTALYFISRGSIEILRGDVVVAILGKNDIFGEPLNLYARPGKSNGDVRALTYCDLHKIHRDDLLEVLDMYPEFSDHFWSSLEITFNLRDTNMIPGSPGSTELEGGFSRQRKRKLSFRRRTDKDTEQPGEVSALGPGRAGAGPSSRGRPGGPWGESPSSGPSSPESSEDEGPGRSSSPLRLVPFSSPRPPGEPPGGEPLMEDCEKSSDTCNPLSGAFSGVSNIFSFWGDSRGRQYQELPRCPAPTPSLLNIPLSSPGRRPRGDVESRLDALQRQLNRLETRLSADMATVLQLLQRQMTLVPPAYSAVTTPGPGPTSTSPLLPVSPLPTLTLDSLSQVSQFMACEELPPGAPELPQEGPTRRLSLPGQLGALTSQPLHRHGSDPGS
D(1A) dopamine receptor (Homo sapiens), sequence (P21728 whole entry): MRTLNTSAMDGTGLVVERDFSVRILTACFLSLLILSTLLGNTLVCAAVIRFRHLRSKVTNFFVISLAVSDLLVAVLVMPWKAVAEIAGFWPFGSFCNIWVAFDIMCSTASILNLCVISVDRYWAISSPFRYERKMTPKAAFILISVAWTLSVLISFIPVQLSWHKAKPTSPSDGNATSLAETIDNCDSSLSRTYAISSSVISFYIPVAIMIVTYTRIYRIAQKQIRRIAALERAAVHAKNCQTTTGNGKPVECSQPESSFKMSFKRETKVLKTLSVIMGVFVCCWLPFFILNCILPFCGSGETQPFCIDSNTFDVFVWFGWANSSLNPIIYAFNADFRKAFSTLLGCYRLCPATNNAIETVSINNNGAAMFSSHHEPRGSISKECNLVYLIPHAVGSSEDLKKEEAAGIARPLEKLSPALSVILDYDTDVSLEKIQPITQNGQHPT
5-hydroxytryptamine receptor 7 (Homo sapiens), sequence (P34969 whole entry): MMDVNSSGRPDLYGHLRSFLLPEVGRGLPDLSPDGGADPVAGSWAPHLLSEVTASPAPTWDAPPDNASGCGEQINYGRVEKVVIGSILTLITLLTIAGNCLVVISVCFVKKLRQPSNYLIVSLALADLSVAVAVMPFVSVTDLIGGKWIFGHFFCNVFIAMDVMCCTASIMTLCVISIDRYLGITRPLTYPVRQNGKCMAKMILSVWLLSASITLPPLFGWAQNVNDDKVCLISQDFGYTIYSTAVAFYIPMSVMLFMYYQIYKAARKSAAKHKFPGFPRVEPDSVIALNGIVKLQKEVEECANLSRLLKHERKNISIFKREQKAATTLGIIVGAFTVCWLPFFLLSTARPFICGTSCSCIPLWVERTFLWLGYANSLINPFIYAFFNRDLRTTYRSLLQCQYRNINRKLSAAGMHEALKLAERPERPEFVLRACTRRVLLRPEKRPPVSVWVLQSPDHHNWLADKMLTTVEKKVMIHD
5-hydroxytryptamine receptor 2A (Homo sapiens), sequence (P28223 whole entry): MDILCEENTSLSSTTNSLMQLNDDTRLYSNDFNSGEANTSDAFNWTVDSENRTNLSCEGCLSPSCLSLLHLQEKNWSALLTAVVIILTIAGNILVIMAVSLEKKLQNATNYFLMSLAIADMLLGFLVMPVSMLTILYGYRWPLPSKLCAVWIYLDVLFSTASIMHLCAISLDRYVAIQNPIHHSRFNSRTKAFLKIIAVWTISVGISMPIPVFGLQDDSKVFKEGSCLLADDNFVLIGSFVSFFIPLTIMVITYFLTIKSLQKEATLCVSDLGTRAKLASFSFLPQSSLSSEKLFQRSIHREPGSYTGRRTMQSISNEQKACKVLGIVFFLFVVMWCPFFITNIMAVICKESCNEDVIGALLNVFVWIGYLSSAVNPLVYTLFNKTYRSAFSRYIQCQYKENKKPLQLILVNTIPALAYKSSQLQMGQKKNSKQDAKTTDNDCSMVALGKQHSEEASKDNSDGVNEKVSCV
5-hydroxytryptamine receptor 6 (Homo sapiens), sequence (P50406 whole entry): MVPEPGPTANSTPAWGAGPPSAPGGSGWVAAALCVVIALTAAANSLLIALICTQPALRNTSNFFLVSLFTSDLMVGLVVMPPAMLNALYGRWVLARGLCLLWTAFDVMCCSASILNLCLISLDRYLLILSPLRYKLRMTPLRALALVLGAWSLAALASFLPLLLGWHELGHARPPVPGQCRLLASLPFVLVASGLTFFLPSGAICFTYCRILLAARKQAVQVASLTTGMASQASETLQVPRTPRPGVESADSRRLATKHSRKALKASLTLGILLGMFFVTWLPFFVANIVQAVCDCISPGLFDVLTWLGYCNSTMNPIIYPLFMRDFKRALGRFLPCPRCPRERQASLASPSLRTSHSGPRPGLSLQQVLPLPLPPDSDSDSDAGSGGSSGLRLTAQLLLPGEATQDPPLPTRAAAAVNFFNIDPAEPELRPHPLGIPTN
D(2) dopamine receptor (Homo sapiens), sequence (P14416 whole entry): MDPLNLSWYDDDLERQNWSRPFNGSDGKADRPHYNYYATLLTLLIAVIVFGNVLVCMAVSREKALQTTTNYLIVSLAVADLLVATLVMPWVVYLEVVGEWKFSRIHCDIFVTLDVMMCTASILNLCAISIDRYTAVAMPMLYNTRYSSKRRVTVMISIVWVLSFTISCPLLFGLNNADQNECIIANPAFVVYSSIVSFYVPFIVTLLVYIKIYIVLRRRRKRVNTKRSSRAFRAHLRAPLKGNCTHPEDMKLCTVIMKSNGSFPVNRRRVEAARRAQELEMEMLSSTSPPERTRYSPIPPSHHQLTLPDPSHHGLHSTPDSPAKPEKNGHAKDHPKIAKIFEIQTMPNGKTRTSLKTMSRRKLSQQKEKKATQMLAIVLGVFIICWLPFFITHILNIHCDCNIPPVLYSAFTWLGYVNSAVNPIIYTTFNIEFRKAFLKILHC

Structure (SMILES)	IC50 [1]	Ki [2]	Ki [3]	Ki [4]	Kb [5]	logD [6]	further results
CCCNC(=O)CCCN1CCC[C@@H]1Cn1nc(Cc2ccc(Cl)cc2)c2ccccc2c1=O	1.58 nM	5.01 nM	10 nM	31.6 nM	0.158 nM	3.3	–
COCCCC(=O)N(C)CCN1CCC[C@@H]1Cn1nc(Cc2ccc(Cl)cc2)c2ccccc2c1=O	398 nM	3.16 nM	31.6 nM	126 nM	0.1 nM	3.5	–
COCCCC(=O)NCCN1CCC[C@@H]1Cn1nc(Cc2ccc(Cl)cc2)c2ccccc2c1=O.Cl	–	–	–	–	–	–	dose excreted [7]: < 3%; Drug metabolism [8]: 50 mL/min/g; Drug metabolism [9]: Metabolite_Detected; dose excreted [10]: < 3%; Fa [11]: 3%; Time [12]: <48 h; Drug metabolism [13]: 12 mL/min/g; Drug metabolism [14]: 25 mL/min/g; Drug metabolism [15]: 50 mL/min/g; bioavailability [16]: < 3%; CLint scaled [17]: > 50 mL/min/g
CC(C)C(=O)NCCN1CCC[C@@H]1Cn1nc(Cc2ccc(Cl)cc2)c2ccccc2c1=O	398 nM	3.98 nM	3.98 nM	63.1 nM	0.132 nM	3.2	–
CCC(=O)NCCN1CCC[C@@H]1Cn1nc(Cc2ccc(Cl)cc2)c2ccccc2c1=O	200 nM	0.631 nM	15.8 nM	15.8 nM	0.251 nM	3.4	–
COCCNC(=O)CCCN1CCC[C@@H]1Cn1nc(Cc2ccc(Cl)cc2)c2ccccc2c1=O	39.8 nM	0.794 nM	6.31 nM	10 nM	0.501 nM	2.5	–
CCCC(=O)NCCN1CCC[C@@H]1Cn1nc(Cc2ccc(Cl)cc2)c2ccccc2c1=O	63.1 nM	0.794 nM	31.6 nM	79.4 nM	0.631 nM	3.7	–
COCCCC(=O)NCCN1CCC[C@@H]1Cn1nc(Cc2ccc(Cl)cc2)c2ccccc2c1=O	–	–	–	–	–	–	inhibition [18]: > 50%; inhibition [19]: > 50%; inhibition [20]: > 50%; inhibition [21]: > 50%; Activity [22]: Active; inhibition [23]: > 50%
O=C(NCCN1CCC[C@@H]1Cn1nc(Cc2ccc(Cl)cc2)c2ccccc2c1=O)C1CCCC1	50.1 nM	3.98 nM	79.4 nM	79.4 nM	0.316 nM	3.9	–
CN1CCCC(n2nc(Cc3ccc(Cl)cc3)c3ccccc3c2=O)CC1 (stereo unspecified) [AZELASTINE]	–	–	–	–	–	2.3	bioavailability [24]: 40%
O=C(NCCN1CCC[C@@H]1Cn1nc(Cc2ccc(Cl)cc2)c2ccccc2c1=O)C1CCOCC1	794 nM	10 nM	200 nM	–	0.794 nM	3.3	–
COCCCC(=O)NCCN1CCC[C@@H]1Cn1nc(Cc2ccc(Cl)cc2)c2ccccc2c1=O.O=C(O)C(F)(F)F	–	–	–	–	–	3.5	half-life [25]: 12 min; Vdss [26]: 0.7 L/kg; Kp at 5 min [27]: 0.18; Time [12]: <48 h; Drug uptake [28]: 121 ng/g; half-life [29]: 30 min; Vdss [30]: 1.1 L/kg
COCCC(=O)NCCN1CCC[C@@H]1Cn1nc(Cc2ccc(Cl)cc2)c2ccccc2c1=O	398 nM	0.794 nM	7.94 nM	63.1 nM	0.501 nM	3.2	–
COCC(=O)NCCN1CCC[C@@H]1Cn1nc(Cc2ccc(Cl)cc2)c2ccccc2c1=O	200 nM	1.26 nM	50.1 nM	31.6 nM	0.2 nM	3.1	–
